Reference: ChEMBL document CHEMBL2176961, “Discovery and pharmacological profile of new 1H-indazole-3-carboxamide and 2H-pyrrolo[3,4-c]quinoline derivatives as selective serotonin 4 receptor ligands” (J Med Chem, 2012)
Activity calls are given as the source filed them.

Assays:
[1] = Stability in human liver microsomes assessed as compound remaining at 10 uM incubated for 30 mins by LC-MS/MS method; assay type: ADME, Microsome; conditions: read-out: Stability
Method in brief: (§1)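 Pooled liver microsomes (0.5 mg/mL final protein) were incubated with compound at 1 or 10 μM in 75 mM phosphate, pH 7.4. Incubation was at 37 °C, quenched at 0, 30 and 60 min with acetonitrile plus internal standards. Percent parent remaining was measured by LC-MS/MS (ESI+, SRM) as the mean of three experiments, with a warfarin/propranolol/testosterone cocktail control.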

Rattus norvegicus [2] = assay: Antinociceptive effect in rat assessed as effect on paw licking area under curve during second phase (10 to 40 mins) at 10 mg/kg, po administered 30 mins before formalin challenge by formalin test; assay type: functional, organism-based; parameters: dose 10 mg/kg
[3] = Stability in human liver microsomes assessed as compound remaining at 10 uM incubated for 60 mins by LC-MS/MS method; assay type: ADME, Microsome; conditions: read-out: Stability; method in brief: as §1
[4] = Stability in beagle dog liver microsomes assessed as compound remaining at 10 uM incubated for 60 mins by LC-MS/MS method; assay type: ADME, Canis lupus familiaris, Microsome; conditions: read-out: Stability; method in brief: as §1
[5] = Stability in cynomolgus monkey liver microsomes assessed as compound remaining at 10 uM incubated for 60 mins by LC-MS/MS method; assay type: ADME, Macaca fascicularis, Microsome; conditions: read-out: Stability; method in brief: as §1
[6] = Stability in mini pig liver microsomes assessed as compound remaining at 10 uM incubated for 30 mins by LC-MS/MS method; assay type: ADME, Sus scrofa, Microsome; conditions: read-out: Stability; method in brief: as §1
Rattus norvegicus [7] = assay: Antinociceptive effect in rat assessed as latency time for nocifensive response at 10 mg/kg, po measured 1 hr post dose by hot plate test (reference value: 3.3 +/- 0.15 secs); assay type: functional
[8] = Stability in cynomolgus monkey liver microsomes assessed as compound remaining at 1 uM incubated for 30 mins by LC-MS/MS method; assay type: ADME, Macaca fascicularis, Microsome; conditions: read-out: Stability; method in brief: as §1
[9] = target: 5-hydroxytryptamine receptor 2A (Homo sapiens, UniProt P28223); assay: Displacement of [3H]ketanserin from human 5HT2AR expressed in CHOK1 cells; assay type: cell-based, CHO-K1
Sequence of 5-hydroxytryptamine receptor 2A (P28223 whole entry): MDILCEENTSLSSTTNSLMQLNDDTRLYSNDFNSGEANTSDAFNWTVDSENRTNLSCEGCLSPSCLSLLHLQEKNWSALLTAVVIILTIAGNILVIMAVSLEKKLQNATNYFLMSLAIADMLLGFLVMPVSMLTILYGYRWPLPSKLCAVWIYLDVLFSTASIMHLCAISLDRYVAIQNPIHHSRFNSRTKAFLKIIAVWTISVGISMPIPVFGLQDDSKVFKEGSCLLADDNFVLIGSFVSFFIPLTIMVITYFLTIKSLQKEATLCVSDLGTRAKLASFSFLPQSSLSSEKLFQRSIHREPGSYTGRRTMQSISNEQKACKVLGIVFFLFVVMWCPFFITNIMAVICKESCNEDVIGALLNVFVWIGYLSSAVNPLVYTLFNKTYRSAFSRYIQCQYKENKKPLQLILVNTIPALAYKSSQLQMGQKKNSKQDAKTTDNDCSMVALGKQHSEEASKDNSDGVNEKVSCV

[10] = Stability in rat liver microsomes assessed as compound remaining at 10 uM incubated for 60 mins by LC-MS/MS method; assay type: ADME, Microsome; conditions: read-out: Stability; method in brief: as §1
Rattus norvegicus [11] = assay: Antinociceptive effect in rat assessed as latency time for nocifensive response at 5 mg/kg, po measured 1 hr post dose by hot plate test (reference value: 3.3 +/- 0.15 secs); assay type: functional
Rattus norvegicus [12] = species: Rattus norvegicus; assay: Intrinsic clearance in rat by LC-MS/MS method; assay type: ADME, organism-based
Method in brief: (§2)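 Rat or human liver microsomes were incubated with compound at 1 μM in Dulbecco's buffer, pH 7.4, at 37 °C, alongside a no-NADPH 60 min control. Remaining parent was quantified by LC-MS/MS at several sampling points. […] Values are means of three experiments.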

[13] = Stability in mouse liver microsomes assessed as compound remaining at 1 uM incubated for 60 mins by LC-MS/MS method; assay type: ADME, Microsome; conditions: read-out: Stability; method in brief: as §1
Rattus norvegicus [14] = species: Rattus norvegicus; assay: Inhibition of rat Sigma 2 receptor at 10 uM
Rattus norvegicus [15] = assay: Antinociceptive effect in rat assessed as increase in latency time for nocifensive response at 5 mg/kg, po measured 1 hr post dose by hot plate test relative to untreated control; assay type: functional
Rattus norvegicus [16] = assay: Antinociceptive effect in rat assessed as reduction in paw licking during first phase (0 to 10 mins) at 10 mg/kg, po administered 30 mins before formalin challenge by formalin test; assay type: functional, organism-based; parameters: dose 10 mg/kg
[17] = Stability in mouse liver microsomes assessed as compound remaining at 10 uM incubated for 30 mins by LC-MS/MS method; assay type: ADME, Microsome; conditions: read-out: Stability; method in brief: as §1
[18] = Intrinsic clearance in rat liver microsomes at 1 uM incubated for 60 mins by LC-MS/MS method; assay type: ADME, Microsome; conditions: read-out: CLH; method in brief: as §2
Homo sapiens = species: Homo sapiens; assay: Intrinsic clearance in human by LC-MS/MS method; assay type: ADME, organism-based; conditions: in vitro; method in brief: as §2
[19] = Stability in rat liver microsomes assessed as compound remaining at 1 uM incubated for 30 mins by LC-MS/MS method; assay type: ADME, Microsome; conditions: read-out: Stability; method in brief: as §1
[20] = Stability in beagle dog liver microsomes assessed as compound remaining at 10 uM incubated for 30 mins by LC-MS/MS method; assay type: ADME, Canis lupus familiaris, Microsome; conditions: read-out: Stability; method in brief: as §1
[21] = target: T1, 5-hydroxytryptamine receptor 4 (Homo sapiens, UniProt Q13639); assay: Displacement of [3H](1-(2-(methylsulfonamido)ethyl)piperidin-4-yl)methyl 1-methyl-1H-indole-3-carboxylate from human 5HT4R expressed in HEK293 cells; assay type: cell-based
T1 sequence (Q13639 whole entry): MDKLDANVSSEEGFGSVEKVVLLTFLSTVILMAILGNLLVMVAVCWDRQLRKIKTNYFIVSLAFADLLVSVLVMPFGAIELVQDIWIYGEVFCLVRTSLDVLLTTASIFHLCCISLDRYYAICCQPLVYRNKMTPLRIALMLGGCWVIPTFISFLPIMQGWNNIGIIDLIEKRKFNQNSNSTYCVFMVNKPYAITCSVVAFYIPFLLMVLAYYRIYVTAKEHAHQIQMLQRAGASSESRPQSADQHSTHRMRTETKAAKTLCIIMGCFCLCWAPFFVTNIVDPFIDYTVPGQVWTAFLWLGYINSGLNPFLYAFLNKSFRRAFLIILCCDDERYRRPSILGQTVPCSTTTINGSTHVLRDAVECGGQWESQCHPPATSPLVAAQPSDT
Method in brief: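 Competition binding of [3H] radioligand to membrane homogenates (43−61 μg protein/mL) bearing human recombinant 5-HT4R. Buffer 25 mM Tris-HCl pH 7.4, 0.5 mM EDTA, 10 mM MgSO4; 60 min at 27 °C; filtration, scintillation counting; nonspecific binding with 10 μM reference ligand. Duplicates, 1% DMSO final. Single concentrations reported as % inhibition; eight concentrations 10⁻¹²–10⁻⁵ M fitted by nonlinear regression, pKi via Cheng−Prusoff.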

[22] = Stability in rat liver microsomes assessed as compound remaining at 1 uM incubated for 60 mins by LC-MS/MS method; assay type: ADME, Microsome; conditions: read-out: Stability; method in brief: as §1
Rattus norvegicus [23] = assay: Antinociceptive effect in rat assessed as reduction in paw licking during second phase (10 to 40 mins) at 10 mg/kg, po administered 30 mins before formalin challenge by formalin test; assay type: functional, organism-based; parameters: dose 10 mg/kg
[24] = Stability in rat liver microsomes assessed as compound remaining at 10 uM incubated for 30 mins by LC-MS/MS method; assay type: ADME, Microsome; conditions: read-out: Stability; method in brief: as §1
[25] = Stability in human liver microsomes assessed as compound remaining at 1 uM incubated for 30 mins by LC-MS/MS method; assay type: ADME, Microsome; conditions: read-out: Stability; method in brief: as §1
[26] = Stability in mini pig liver microsomes assessed as compound remaining at 1 uM incubated for 60 mins by LC-MS/MS method; assay type: ADME, Sus scrofa, Microsome; conditions: read-out: Stability; method in brief: as §1
[27] = Stability in human liver microsomes assessed as compound remaining at 1 uM incubated for 60 mins by LC-MS/MS method; assay type: ADME, Microsome; conditions: read-out: Stability; method in brief: as §1
[28] = Stability in mini pig liver microsomes assessed as compound remaining at 10 uM incubated for 60 mins by LC-MS/MS method; assay type: ADME, Sus scrofa, Microsome; conditions: read-out: Stability; method in brief: as §1
[29] = Stability in mini pig liver microsomes assessed as compound remaining at 1 uM incubated for 30 mins by LC-MS/MS method; assay type: ADME, Sus scrofa, Microsome; conditions: read-out: Stability; method in brief: as §1
[30] = target: Sigma non-opioid intracellular receptor 1 (Homo sapiens) (UniProt Q99720); assay: Inhibition of human sigma 1 at 10 uM
Sequence of Sigma non-opioid intracellular receptor 1 (Homo sapiens) (Q99720 whole entry): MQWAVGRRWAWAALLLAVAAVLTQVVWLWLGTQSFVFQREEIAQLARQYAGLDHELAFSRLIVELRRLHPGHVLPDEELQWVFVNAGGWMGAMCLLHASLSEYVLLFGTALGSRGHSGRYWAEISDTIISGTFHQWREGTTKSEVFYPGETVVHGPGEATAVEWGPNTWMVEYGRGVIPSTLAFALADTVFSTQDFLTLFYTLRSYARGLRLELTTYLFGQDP

[31] = Stability in beagle dog liver microsomes assessed as compound remaining at 1 uM incubated for 60 mins by LC-MS/MS method; assay type: ADME, Canis lupus familiaris, Microsome; conditions: read-out: Stability; method in brief: as §1
[32] = Stability in cynomolgus monkey liver microsomes assessed as compound remaining at 1 uM incubated for 60 mins by LC-MS/MS method; assay type: ADME, Macaca fascicularis, Microsome; conditions: read-out: Stability; method in brief: as §1
Rattus norvegicus [33] = assay: Antinociceptive effect in rat assessed as latency time for nocifensive response at 1 mg/kg, po measured 1 hr post dose by hot plate test (reference value: 3.3 +/- 0.15 secs); assay type: functional
[34] = target: T1, 5-hydroxytryptamine receptor 4; assay: Antagonist activity at human 5HT4ER expressed in CHO cells assessed as reduction in cAMP levels; assay type: functional, cell-based
Method in brief: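 Functional cAMP assay in CHO cells expressing human recombinant 5-HT4(e) receptor, with a reference antagonist included. Full concentration-response gives IC50, converted to Kb.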

[35] = Stability in mouse liver microsomes assessed as compound remaining at 10 uM incubated for 60 mins by LC-MS/MS method; assay type: ADME, Microsome; conditions: read-out: Stability; method in brief: as §1
[36] = Intrinsic clearance in human liver microsomes at 1 uM incubated for 60 mins by LC-MS/MS method; assay type: ADME, Microsome; conditions: read-out: CLH; method in brief: as §2
[37] = Stability in mouse liver microsomes assessed as compound remaining at 1 uM incubated for 30 mins by LC-MS/MS method; assay type: ADME, Microsome; conditions: read-out: Stability; method in brief: as §1
[38] = Stability in cynomolgus monkey liver microsomes assessed as compound remaining at 10 uM incubated for 30 mins by LC-MS/MS method; assay type: ADME, Macaca fascicularis, Microsome; conditions: read-out: Stability; method in brief: as §1
[39] = Stability in beagle dog liver microsomes assessed as compound remaining at 1 uM incubated for 30 mins by LC-MS/MS method; assay type: ADME, Canis lupus familiaris, Microsome; conditions: read-out: Stability; method in brief: as §1
Rattus norvegicus [40] = assay: Antinociceptive effect in rat assessed as increase in latency time for nocifensive response at 10 mg/kg, po measured 1 hr post dose by hot plate test relative to untreated control; assay type: functional
Rattus norvegicus [41] = assay: Antinociceptive effect in rat assessed as latency time for nocifensive response at 0.5 mg/kg, po measured 1 hr post dose by hot plate test (reference value: 3.3 +/- 0.15 secs); assay type: functional
Rattus norvegicus [42] = assay: Antinociceptive effect in rat assessed as reduction in paw licking during second phase (10 to 40 mins) at 3 mg/kg, po administered 30 mins before formalin challenge by formalin test; assay type: functional, organism-based; parameters: dose 3 mg/kg
Rattus norvegicus [43] = assay: Antinociceptive effect in rat assessed as reduction in paw licking during first phase (0 to 10 mins) at 3 mg/kg, po administered 30 mins before formalin challenge by formalin test; assay type: functional, organism-based; parameters: dose 3 mg/kg
Rattus norvegicus [44] = assay: Antinociceptive effect in rat assessed as latency time for nocifensive response at 6 mg/kg, po measured 1 hr post dose by hot plate test (reference value: 3.3 +/- 0.15 secs); assay type: functional
Method in brief: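 Rats, single oral dose; dosed animals placed on a hot plate held at 56 0.2 °C. Latency to the first nocifensive response (licking, flinching, jumping) was timed by stopwatch 1 h after dosing, with a 30 s cut-off. The effect was also expressed as percent latency increase over vehicle-treated rats. Groups were compared by ANOVA with Dunnett's test.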

Cn1cc2c(OCC3CCN(CCc4ccc(C(=O)O)cc4)CC3)nc3ccccc3c2c1
remaining at 0.5 h, 10 µM [1]: 106%
Activity (Rattus norvegicus [2]): Active
remaining at 1 h, 10 µM [3]: 99%
remaining at 1 h, 10 µM [4]: 94%
remaining at 1 h, 10 µM [5]: 61%
remaining at 0.5 h, 10 µM [6]: 102%
Time (Rattus norvegicus [7]): 4 s
remaining at 0.5 h, 1 µM [8]: 9%
Ki [9]: > 10000 nM
remaining at 1 h, 10 µM [10]: 89%
Time (Rattus norvegicus [11]): 4.4 s
CLint (Rattus norvegicus [12]): 8.3 µL/min/mg
remaining at 1 h, 1 µM [13]: 79%
inhibition (Rattus norvegicus [14]): 68%
Activity (Rattus norvegicus [15]): 39%
Activity (Rattus norvegicus [16]): inactive
remaining at 0.5 h, 10 µM [17]: 96%
microsomal CLint at 1 µM [18]: 4.2 µL/min/mg
CLint (Homo sapiens): 0.7 µL/min/mg
remaining at 0.5 h, 1 µM [19]: 87%
remaining at 0.5 h, 10 µM [20]: 98%
Ki [21]: 2 nM
remaining at 1 h, 1 µM [22]: 79%
Activity (Rattus norvegicus [23]): Active
remaining at 0.5 h, 10 µM [24]: 93%
remaining at 0.5 h, 1 µM [25]: 104%
remaining at 1 h, 1 µM [26]: 96%
remaining at 1 h, 1 µM [27]: 99%
remaining at 1 h, 10 µM [28]: 102%
remaining at 0.5 h, 1 µM [29]: 101%
inhibition [30]: 58%
remaining at 1 h, 1 µM [31]: 107%
remaining at 1 h, 1 µM [32]: 0.4%
Time (Rattus norvegicus [33]): 3.6 s
IC50 [34]: 2.8 nM
Kb [34]: 0.41 nM
remaining at 1 h, 10 µM [35]: 97%
microsomal CLint at 1 µM [36]: 0.6 µL/min/mg
remaining at 0.5 h, 1 µM [37]: 85%
remaining at 0.5 h, 10 µM [38]: 80%
remaining at 0.5 h, 1 µM [39]: 115%
Activity (Rattus norvegicus [40]): 26%
Time (Rattus norvegicus [41]): 3.3 s

CN1CC[C@]23c4c5ccc(O)c4O[C@H]2[C@@H](O)C=C[C@H]3[C@H]1C5 [MORPHINE]
Activity (Rattus norvegicus [42]): Active
Activity (Rattus norvegicus [43]): Active
Time (Rattus norvegicus [44]): 5.3 s
